# Test results from ChEMBL document CHEMBL1140696, “Effects of introduction of hydrophobic group on ribavirin base on mutation induction and anti-RNA viral activity” (2008).
# Columns and labels:
# Enterovirus C [1] = experiment: Incorporation of Poliovirus RNA dependent RNA polymerase into sym/sub-U primer
# In short: (§1)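 NTP was 10–250 µM; reactions ran 2 min at 30 °C and were quenched with EDTA. Products were resolved by 20% denaturing PAGE. Initial rates came from the elongated fraction, and kcat and KM from Lineweaver–Burk plots (mean ± SD, n = 3).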
# Enterovirus C [2] = experiment: Ratio of kcat/Km of Poliovirus RNA dependent RNA polymerase incorporation into sym/sub-U primer; parameters: unit not given here
# Enterovirus C [3] = experiment: Incorporation of Poliovirus RNA dependent RNA polymerase into sym/sub-C primer; in short: as §1
# Enterovirus C [4] = experiment: Ratio of kcat/Km of Poliovirus RNA dependent RNA polymerase incorporation into sym/sub-C primer relative to control; parameters: unit not given here
# Enterovirus C [5] = experiment: Antiviral activity against poliovirus infected HeLa S3 cells assessed as plaque formation at 2 mM; type: functional
# In short: (§2)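 HeLa S3 cells (DMEM/F-12, 2% dialyzed FBS) were pretreated with nucleoside for 1 h at 37 °C in 1% DMSO final. Cells were infected with poliovirus (1 × 10⁶ PFU in PBS) for 15 min at 23 °C, then kept 6 h at 37 °C with nucleoside. Cell-associated virus was released by three freeze–thaw cycles and titred by plaque assay on HeLa S3 (1% low-melting agarose overlay, 2 days, crystal violet). Titre is given as % of untreated control.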
# Enterovirus C [6] = experiment: Antiviral activity against poliovirus infected HeLa S3 cells assessed as plaque formation at 0.5 mM relative to control; type: functional; in short: as §2
SMILES,Km (Enterovirus C [1]) [µM],kcat (Enterovirus C [1]),kcat/Km (Enterovirus C [2]),Km (Enterovirus C [3]) [µM],kcat (Enterovirus C [3]),kcat/Km (Enterovirus C [4]),Activity (Enterovirus C [5]) [%],Activity (Enterovirus C [6]) [%]
Nc1nc2c(ncn2[C@@H]2O[C@H](COP(=O)(O)OP(=O)(O)OP(=O)(O)O)[C@@H](O)[C@H]2O)c(=O)[nH]1,56,5 10^-4/s,,,,,,
NC(=O)c1nn([C@@H]2O[C@H](COP(=O)(O)OP(=O)(O)OP(=O)(O)O)[C@@H](O)[C@H]2O)cc1I,24,4.7 10^-4/s,20,40,1.8 10^-4/s,4.4,,
CC#Cc1cn([C@@H]2O[C@H](CO)[C@@H](O)[C@H]2O)nc1C(N)=O,,,,,,,57,94
NC(=O)c1nn([C@@H]2O[C@H](CO)[C@@H](O)[C@H]2O)cc1I,,,,,,,68,76
Nc1ncnc2c1ncn2[C@@H]1O[C@H](COP(=O)(O)OP(=O)(O)OP(=O)(O)O)[C@@H](O)[C@H]1O,,,,110,0.82 10^-4/s,,,
NC(=O)c1ncn([C@@H]2O[C@H](CO)[C@@H](O)[C@H]2O)n1 [RIBAVIRIN],,,,,,,4,40
NC(=O)c1nn([C@@H]2O[C@H](CO)[C@@H](O)[C@H]2O)cc1C#Cc1ccccc1,,,,,,,,122
NC(=O)c1ncn([C@@H]2O[C@H](COP(=O)(O)OP(=O)(O)OP(=O)(O)O)[C@@H](O)[C@H]2O)n1,34,3.7 10^-4/s,,69,5.8 10^-4/s,,,
CC#Cc1cn([C@@H]2O[C@H](COP(=O)(O)OP(=O)(O)OP(=O)(O)O)[C@@H](O)[C@H]2O)nc1C(N)=O,35,3.1 10^-4/s,9.1,51,1.3 10^-4/s,2.6,,
